The source of these data is ChEMBL document CHEMBL1126221, “Antimitotic agents: structure-activity studies with some pyridine derivatives” (J Med Chem, 1992).

The subject of experiment [1] is L1210. As to the kind of experiment: Concentration required to inhibit proliferation of cultured lymphoid leukemia L1210 cells to 50% growth over 48 hours. In kind it is functional, cell-based. As to conditions: Mus musculus, L1210, 48 h. Put shortly: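 Cultured lymphoid leukemia L1210 cells were exposed to agent for 48 h. IC50 is the micromolar concentration that holds proliferation to 50% growth.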

The test system of experiment [2] is P388. Put plainly: Compound was evaluated for antitumor activity against mice implanted with lymphatic leukemia P388 cells (10e6 tumor cells) after intraperitoneal administration of 200 mg/kg per injection (1-5 days). In kind it is functional. As to conditions: Mus musculus, P388, ip. Summed up: (§1)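 Mice implanted ip with 10⁶ lymphocytic leukemia P388 cells; drug given ip on days 1-5. Read-out is % increase in life span (% ILS) versus untreated controls, reported at the highest nontoxic dose tested.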

Experiment [3] in a line: Compound's concentration required to inhibit proliferation of cultured KB cells to 50% growth during 48 hours. The format is functional, cell-based. The note with it: Homo sapiens.
Experiment [4] concerns P388. Put plainly: Compound was evaluated for antitumor activity against mice implanted with lymphatic leukemia P388 cells (10e6 tumor cells) after intraperitoneal administration of 200 mg/kg per injection. In kind it is functional. As to conditions: Mus musculus, P388, ip.
The subject of experiment [5] is P388. Put plainly: Compound was evaluated for antitumor activity against mice implanted with lymphatic leukemia P388 cells (10e6 tumor cells) after intraperitoneal administration of 100 mg/kg per injection (1-5 days). The note with it: Mus musculus, P388, ip. In kind it is functional. Summed up: as §1
The test system of experiment [6] is L1210. As to the kind of experiment: Effect on the mitosis of cultured L1210 cells measured in metaphase at 12 hours and 3 uM concentration. The format is functional, Mus musculus. Put shortly: (§2)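 Cultured L1210 cells were exposed for 12 h to 0, 3, 10, 30, 50 or 100 μM agent. Read-out was the percentage of cells in metaphase.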
The test system of experiment [7] is L1210. As to the kind of experiment: Effect on the mitosis of cultured L1210 cells measured in metaphase at 12 hours and 50 uM concentration. In kind it is functional, Mus musculus. Put shortly:
as §2

In experiment [8] the test system is L1210. Put plainly: Effect on the mitosis of cultured L1210 cells measured in metaphase at 12 hours and 0 uM concentration. The format is functional, Mus musculus. Summed up: as §2
Experiment [9] deals with L1210. As to the kind of experiment: Effect on the mitosis of cultured L1210 cells measured in metaphase at 12 hours and 10 uM concentration. In kind it is functional, Mus musculus. Put shortly: as §2
Experiment [10] concerns L1210. Put plainly: Effect on the mitosis of cultured L1210 cells measured in metaphase at 12 hours and 100 uM concentration. In kind it is functional, Mus musculus. Summed up: as §2
Experiment [11] has as its system L1210. Put plainly: Effect on the mitosis of cultured L1210 cells measured in metaphase at 12 hours and 30 uM concentration. The format is functional, Mus musculus. Put shortly: as §2
For experiment [12], the system named is L1210. Put plainly: Compound was evaluated for antitumor activity against mice implanted with lymphatic leukemia L1210 cells (10e6 tumor cells) after intraperitoneal administration of 200 mg/kg per injection (1-15 days). The note with it: Mus musculus, L1210, ip.
Experiment [13] has as its system HEp-2. As to the kind of experiment: Compound's concentration required to inhibit proliferation of cultured HEP-2 cells to 50% growth during 48 hours. In kind it is functional, cell-based. As to conditions: Homo sapiens, HEp-2, 48 h.
The test system of experiment [14] is P388. Put plainly: Compound was evaluated for antitumor activity against mice implanted with lymphatic leukemia P388 cells (10e6 tumor cells) after intraperitoneal administration of 2 mg/kg per injection (1-5 days). The format is functional. The note with it: Mus musculus, P388, ip. Put shortly:
as §1

The test system of experiment [15] is P388. As to the kind of experiment: Compound was evaluated for antitumor activity against mice implanted with lymphatic leukemia P388 cells (10e6 tumor cells) after intraperitoneal administration of 200 mg/kg per injection (highest dose tested). The note with it: Mus musculus, P388, ip. The format is functional. Put shortly: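 Mice implanted ip with 10⁶ P388 leukemia cells and treated ip on days 1-5. % increase in life span is reported at the highest dose tested.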

Some results are limits rather than exact numbers.

`CCOC(=O)Nc1cc(NC(C)C(O)c2ccc3c(c2)OCO3)c([N+](=O)[O-])c(N)n1` (stereo unspecified): the IC50 in [1] came out at 21 µM. This counts as double-digit micromolar.
`CCOC(=O)Nc1cc(NC(C)C(=O)Cc2ccccc2)c([N+](=O)[O-])c(N)n1` (stereo unspecified): in experiment [2], the ILS at 200 mg/kg was determined as 10%. The molecule further registered an IC50 in experiment [1] of 10 µM.
On to `CCOC(=O)Nc1cc(N)c([N+](=O)[O-])c(N)n1`, for which, in experiment [3], the IC50 is 48 µM. Further, in experiment [4], the ILS at 200 mg/kg came to 0%.
For `CCOC(=O)Nc1cc(NC(CC)C(O)c2ccccc2)c([N+](=O)[O-])c(N)n1` (stereo unspecified), the IC50 in experiment [1] came out at 22 µM.
On the same count and under the same terms, the result for `CCCCC(Nc1cc(NC(=O)OCC)nc(N)c1[N+](=O)[O-])C(C)=O` (stereo unspecified) reads 31 µM.
The molecule `CCOC(=O)Nc1cc(NC(C)C(=O)c2ccc(O)cc2)c([N+](=O)[O-])c(N)n1` (stereo unspecified) registered an ILS at 100 mg/kg in experiment [5] of 71%. In experiment [1], this molecule displayed an IC50 of 1.2 µM.
Turning to `CCOC(=O)Nc1cc(N[C@H](C)[C@@H](O)c2ccc(O)cc2)c([N+](=O)[O-])c(N)n1`, the ILS at 200 mg/kg in experiment [2] was determined as 0%. The IC50 in [1] was found to be 23 µM.
In the same order, the values of `CCOC(=O)Nc1cc(N[C@@H](C)[C@H](O)c2ccccc2)c([N+](=O)[O-])c(N)n1` are 53% and 7.8 µM.
`COc1ccc(/C(=N/O)C(C)N)cc1` (stereo unspecified) displayed an IC50 in experiment [1] above 100 µM.
The molecule `CCOC(=O)Nc1cc(N[C@H](C)[C@@H](O)c2ccccc2)c([N+](=O)[O-])c(N)n1` yielded an ILS at 200 mg/kg in experiment [2] of 0%. In addition, the IC50 in [1] was determined as 31 µM.
For `CCCCC(O)C(C)Nc1cc(NC(=O)OCC)nc(N)c1N` (stereo unspecified), in experiment [2], the ILS at 200 mg/kg amounted to 10%. In experiment [1], this molecule came in with an IC50 of 18 µM.
As for `CCOC(=O)Nc1cc(N[C@H](C)[C@@H](O)c2ccc(O)cc2)c(N)c(N)n1`, in experiment [2], the ILS at 200 mg/kg turned out to be 0%. Further, in experiment [1], half-maximal inhibition (IC50) required 51 µM.
In experiment [1], `CCOC(=O)Nc1cc(NC(C)C(=O)c2ccc3c(c2)OCO3)c([N+](=O)[O-])c(N)n1` (stereo unspecified) yielded an IC50 of 69 µM.
Molecule `CCOC(=O)Nc1cc(N[C@H](C)C(=O)c2ccccc2)c([N+](=O)[O-])c(N)n1` displayed an ILS at 200 mg/kg in [2] of 0%. The molecule also came in with an IC50 in [1] of 24 µM.
`CCCCC(O)C(C)Nc1cc(NC(=O)OCC)nc(N)c1[N+](=O)[O-]` (stereo unspecified): in [1], the IC50 worked out at 55 µM.
Still for that read-out and setting: the result for `CCOC(=O)Nc1cc(NC(C)C(O)c2ccc(O)cc2)c([N+](=O)[O-])c(N)n1` (stereo unspecified) reads 12 µM.
In [3], `CCOC(=O)Nc1cc(NCCc2ccccc2)c(N)c(N)n1` gave an IC50 of 75 µM.
Consider `CCCCC(Nc1cc(NC(=O)OCC)nc(N)c1[N+](=O)[O-])C(C)O` (stereo unspecified), for which inhibition in [1] was half-maximal at 56 µM (IC50). This lies in the double-digit micromolar range.
Consider `CCCCC(=O)C(C)Nc1cc(NC(=O)OCC)nc(N)c1[N+](=O)[O-]` (stereo unspecified), for which, in experiment [1], it took 54 µM to reach half-maximal inhibition (IC50). The IC50 values of the last two molecules are within 1.5-fold of each other.
Take `CCOC(=O)Nc1cc(NC(C)/C(=N/O)c2cccc([N+](=O)[O-])c2)c([N+](=O)[O-])c(N)n1` (stereo unspecified): the Cells in metaphase in experiment [6] is given as 4%; in [7], 6%; in experiment [8], 2%; in experiment [9], 2%; in experiment [10] it was 1%; in experiment [11] it was 2%. Moreover, the ILS at 100 mg/kg in [5] was 25%. Moreover, the IC50 in [1] is 32 µM.
`CCOC(=O)Nc1cc(N[C@@H](C)/C(=N\O)c2ccc(O)cc2)c([N+](=O)[O-])c(N)n1` returned an IC50 in [1] of 26 µM.
For `CCOC(=O)Nc1cc(N[C@@H](C)[C@H](O)c2ccc(O)cc2)c([N+](=O)[O-])c(N)n1`, the ILS at 200 mg/kg in experiment [2] turned out to be 20%. The molecule further returned an IC50 in [1] of 12 µM.
For `CCOC(=O)Nc1cc(NC(C)C(O)Cc2ccccc2)c([N+](=O)[O-])c(N)n1` (stereo unspecified), half-maximal inhibition in [1] (IC50) was put at 53 µM.
Still for that read-out and setting: the figure for `CCOC(=O)Nc1cc(N[C@@H](C)C(=O)c2ccc(O)cc2)c([N+](=O)[O-])c(N)n1` is 24 µM.
`CCOC(=O)Nc1cc(N[C@H](C)[C@@H](O)c2ccccc2)c(N)c(N)n1` gave an ILS at 200 mg/kg in [2] of 10%. Half-maximal inhibition in experiment [1] (IC50) was put at 5.9 µM.
Molecule `CCOC(=O)Nc1cc(N[C@H](C)C(=O)c2ccc(O)cc2)c([N+](=O)[O-])c(N)n1` came in with an IC50 in [1] of 44 µM.
Regarding `CCOC(=O)Nc1cc(NC(c2ccccc2)c2ccccc2)c(N)c(N)n1`, the ILS at 200 mg/kg in experiment [12] stood at 0%. Besides, in [13], half-maximal inhibition (IC50) required 0.26 µM.
As to `CCOC(=O)Nc1cc(N[C@@H](C)/C(=N/O)c2ccc(O)cc2)c([N+](=O)[O-])c(N)n1`, the IC50 in experiment [1] amounted to 6.7 µM. In experiment [14], this molecule gave an ILS at 2 mg/kg of 90%.
For `CCOC(=O)Nc1cc(N/N=C/c2ccccc2)c(N)c(N)n1`, the ILS at 200 mg/kg in experiment [4] was 3%.
As for `CCOC(=O)Nc1cc(NC(C)C(O)COc2ccccc2)c(N)c(N)n1` (stereo unspecified), 21 µM corresponded to half-maximal inhibition in [1] (IC50).
Molecule `CCCCC(Nc1cc(NC(=O)OCC)nc(N)c1N)C(C)O` (stereo unspecified) gave an ILS at 200 mg/kg in [15] of 45%. Also, in experiment [1], the IC50 stood at 1.7 µM.
In the case of `CCOC(=O)Nc1cc(NC(CC)C(=O)c2ccccc2)c([N+](=O)[O-])c(N)n1` (stereo unspecified), in experiment [1], the IC50 is above 100 µM.
In experiment [5], `CCOC(=O)Nc1cc(N[C@@H](C)[C@H](O)c2ccc(O)cc2)c(N)c(N)n1` gave an ILS at 100 mg/kg of 58%. The same molecule registered an IC50 in experiment [1] of 0.62 µM.
Molecule `CCOC(=O)Nc1cc(NC(C)C(=O)COc2ccccc2)c([N+](=O)[O-])c(N)n1` (stereo unspecified) returned an IC50 in experiment [1] of 89 µM.
Same read-out and setting: the result for `CCOC(=O)Nc1cc(NC(C)C(O)COc2ccccc2)c([N+](=O)[O-])c(N)n1` (stereo unspecified) reads 55 µM.
In turn, `CCOC(=O)Nc1cc(NCCc2ccccc2)c([N+](=O)[O-])c(N)n1` came in with an IC50 in experiment [3] above 100 µM.
As for `CCOC(=O)Nc1cc(NN(C)C(=N)c2ccccc2)c([N+](=O)[O-])c(N)n1`, the IC50 in experiment [1] is above 100 µM.
On the same count and under the same terms, the figure for `CCOC(=O)Nc1cc(NC(/C(=N/O)c2ccccc2)c2ccccc2)c([N+](=O)[O-])c(N)n1` (stereo unspecified) is 45 µM.
`CC[C@]1(O)C[C@H]2CN(CCc3c([nH]c4ccccc34)[C@@](C(=O)OC)(c3cc4c(cc3OC)N(C=O)[C@H]3[C@@](O)(C(=O)OC)[C@H](OC(C)=O)[C@]5(CC)C=CCN6CC[C@]43[C@@H]65)C2)C1` [VINCRISTINE] yielded an ILS at 2 mg/kg in experiment [14] of 85%.

A word on the IC50: it is the midpoint of a concentration-inhibition curve. Low values mean higher potency, high ones lower potency. As a reminder, the ILS is how much longer treated animals lived than controls.
